These results are taken from the EternaBench riboswitch data.

The test system of this series is MS2 coat protein. Briefly: apparent Kd, MS2 coat protein; higher = weaker binding; RNA-MaP array; FMN 200 µM where present. A digest of the protocol: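 SNAP-549-labelled MS2 coat protein, doubled from 0.7 or 1.5 nM to 3 µM, was titrated over designs transcribed by stalled E. coli RNA polymerase on Illumina sequencing-chip clusters. Titrations were run without and then with constant ligand in 100 mM Tris-HCl pH 7.5, 80 mM KCl, 4 mM MgCl2, BSA, DTT, yeast tRNA and Tween-20. The apparent Kd is the median of filtered per-cluster fits to green signal normalised to red-channel RNA signal and control-cluster median Fmax.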

[1] abbreviates: designed as: OFF switch for flavin mononucleotide, no ligand.
[2] abbreviates: ligand present: flavin mononucleotide, designed as: OFF switch for flavin mononucleotide.
Setting [3] is: designed as: ON switch for flavin mononucleotide, no ligand.
Where [4] appears, read: ligand present: flavin mononucleotide, designed as: ON switch for flavin mononucleotide.

As for “ACAUGGUAUGUCAGGAUAUCUAACCGCAACGUUCUAGAGAAGGGACAUGAGGAUCACCCAUGUACGUUGUAAGA”, the apparent Kd (usually the concentration giving half-maximal binding under the conditions of the assay) is, setting by setting: under setting [1], 54.3 nM; under setting [2], 117 nM.
The corresponding values for “AAUUAUUGAUGAGGAUAUUGUGGUGAAACACGACAAGAAGGCAUUAUUCACAUGAGGAUCACCCAUGUGAGCCUGAUGCAUAUA” are 14.5 nM and 13.9 nM.
The corresponding values for “GCUGACGAUGUAGGAUAUCUCGACGAUAAGUCGAGAGAAGGACAUGAGGAUCACCCAUGUACUCAAACGUCAGCGAGGAAACUC” are 18.7 nM and 27.6 nM.
The corresponding values for “GCUAGUAUUGCAGGAUAUUGUAAUUUAUUAUUUCAAGAAGGGCAUUACAUGAGGAUCACCCAUGUCAUCCUAUGGUUUACUAGC” are 9.2 nM and 19.9 nM.
On to “GAUGCACAUGAGAAGGCGAUCAUGAAACAUGAUCGAGGAUAUCAUGUAAACAUGAGGAUCACCCAUGUAUGGGAAAAGUGCAUC”, for which the “apparent Kd” value reads like this: under setting [3], 119 nM; under setting [4], 12.1 nM.
On to “GGAUAGGACAGAGGAUAUACUUGCUAGAGAUACUAGCAAAAUUUCCUCACAUGAGGAUCACCCAUGUAGAAGGCUGUCCUAUCG”, for which the “apparent Kd” value under setting [1] came out at 6.95 nM and the “apparent Kd” value under setting [2] was 54.5 nM.
With “UUUACAUUACGAGGAUAUCAAUUAUUUCAUGUAUGAGAAGGCGUUAUUUUUACUACCUUACAUGAGGAUCACCCAUGUUUCAUU”, the “apparent Kd” value under setting [3] came out at 62.8 nM and the “apparent Kd” value under setting [4] was 27.8 nM.
The corresponding values for “UGGUACUAGGGAGGAUAUGGGAAGAUACAUGAGGAUCACCCAUGUUUAAGAAUGCCGAGAGGCAACUAGAAGGGCCUAGUACCU” are 804 nM and 280 nM.
In the same order, the values of “GGGUACAUCGGAGGAUAUCAUGUAAAUACAUGAGGAUCACCCAUGUCGAUGGAAACAUCGGAGAUUGAGAAGGCCGAUGUACCG” are 9.76 nM and 5.01 nM.
As to “UUCAGCGAUCAAGGAUAUCUAUAAACAUGAGGACAUGAGGAUCACCCAUGUUGAUCACCCAUGUAGGAGAAGGUGAACAUGAGG”, the “apparent Kd” value amounted to 81.8 nM under setting [3] and 29.8 nM under setting [4].
In the case of “AGCAGACGAGGAUAUAGAUUUGUUAACAUGAGGAUCACCCAUGUGAUCGAUUAAUCAUAUUUAGAAGGUGUCUGCU”, the “apparent Kd” value by setting is: under setting [1], 37.7 nM; under setting [2], 154 nM.
Turning to “GGAGCUCCUGACAUGAGGAUCACCCAUGUUCACUUAUUAAAUCAGGAUAUCCUCUCGAAACGAGAGGAGAAGGGAUAUGCUCCU”, the “apparent Kd” value turned out to be 7.58 nM under setting [3] and 7.04 nM under setting [4].
Take “CAGAUCGAUGUGAGGAUAUCUGUGUUACCCUGUAAGGAGAAGGCACAUGAGGAUCACCCAUGUGAUUCGGUCCU”: the “apparent Kd” value by setting is: under setting [1], 40.4 nM; under setting [2], 36.3 nM.
In the same order, the values of “GCUGCGCGAGGAUAUGCGGUUUGCGCUGUGGCCCGUGGCGUACAUGAGGAUCACCCAUGUAGAAGGCGUGCGGG” are 11.6 nM and 12.1 nM.
Take “AAUUGAGAGCAGGAUAUAUUCCUGAUGUAUGAAGUAGAAGGGCUCACAUGAGGAUCACCCAUGUGAUCCUGAAU”: the “apparent Kd” value is, setting by setting: under setting [1], 16.1 nM; under setting [2], 18 nM.
On to “AUUAAACAUGAGGAUCACCCAUGUAAUAUUAUGGGAGGAUAUGCGAAUUUAAUUAAUUAAGCAGAAGGCCUAAUUA”, for which the “apparent Kd” value came out at 108 nM under setting [3] and 19 nM under setting [4].
The corresponding values for “UCUCGUGUUCAGAAGGGCAAUCAACGAACAUGAGGAUCACCCAUGUUCUGCAGGAUAUGAACGGGUGGGAGCCCUGCGAAGGGA” are 167 nM and 25.5 nM.
For “AGUUAUUCAGGAUAUGGUGUGUUAUACAUGAGGAUCACCCAUGUGGGUCCUGGUUAGGCCUCAGAAGGGAAUGUUA”, the “apparent Kd” value came out at 703 nM under setting [1] and 534 nM under setting [2].
The corresponding values for “AAGAAGUCAGGAUAUCCAGCUCGUCACUUGCGUGAUGAGUUGGAGAAGGGACAUGAGGAUCACCCAUGUAAAGA” are 56.1 nM and 49.3 nM.
The corresponding values for “UCGGCGCGAGGAUAUACGUUUGCUUUUUAGGAUCGUGGCGUACAUGAGGAUCACCCAUGUAGAAGGCGCGCCGC” are 13.8 nM and 20.3 nM.
The corresponding values for “CAGUACUGAGGAUAUACAUGAGGAUCACCCAUGUGUCUAAGGUAGGAUACUACCAUUAGUAGAAGGCAGUACUG” are 12.4 nM and 18.1 nM.
Consider “GUGGUUGUCGUAGGAUAUGUAGGAUAUUCCUACAUGAGGAUCACCCAUGUUCGCAUGGAAGAAUGACAGAAGGACGAUGACCAU”, for which the “apparent Kd” value under setting [3] was 330 nM and the “apparent Kd” value under setting [4] was 82.6 nM.
Consider “GUAGCAUACCGAGGAUAUUCAGGGCGUGGAUAGACAUGAGGAUCACCCAUGUGGCGAAAGCCUAGGGAGAAGGCGGAAUGCUAC”, for which the “apparent Kd” value by setting is: under setting [3], 26.9 nM; under setting [4], 17.6 nM.
On to “UCAUUUCAGUAAGGAUAUUAAAACAUGACGAUACAUGAGGAUCACCCAUGUUAAGAAGGUACUAAUACAAAUAAUGCAUUGUUC”, for which the “apparent Kd” value under setting [1] worked out at 14.7 nM and the “apparent Kd” value under setting [2] amounted to 15.5 nM.
As for “GGUACCUUCACAGGAUAUGCUAUGGUUUCCGUAGCAGAAGGGUGAUACAUGAGGAUCACCCAUGUGGUGCCAGGGCGUGAGCCC”, the “apparent Kd” value under setting [3] worked out at 387 nM and the “apparent Kd” value under setting [4] came out at 293 nM.
“ACCUCACAUGAGGAUCACCCAUGUCAGGAUAUUCAAACAGGCGAAACUCCGCCUUCUCGAAGAAGGGACAUUAA”: the “apparent Kd” value is 15.9 nM under setting [1] and 64.5 nM under setting [2].
In the same order, the values of “UGUCGGAGCAGAGGAUAUUACAUGAGGAUCACCCAUGUAUGAAACAAUAGCUGGAAACAGCAAUGUAAGAAGGCUGCUCCGACA” are 5.94 nM and 11.3 nM.
The corresponding values for “GAUUUAGAGCAGGAUAUCAUAGAAAUGUAUGAAUGAGAAGGGCUCACAUGAGGAUCACCCAUGUGGUCCUAGAU” are 25.4 nM and 240 nM.
On to “CACAUGAGGAUCACCCAUGUACUUAAUAUAAAUGUCAGAACCAGAAGGACCAGUUGAUUUGACCGGUAGGAUAUGGGCGGACCG”, for which the “apparent Kd” value reads like this: under setting [3], 18.1 nM; under setting [4], 6.89 nM.
In the same order, the values of “UGGCCGGAGACAGGAUAUGUGACUGCAUAGUGCACAGAAGGGUCUACAUGAGGAUCACCCAUGUCACCGAACGCCAAACCACAA” are 574 nM and 26.1 nM.
For “ACUGACAUGAGGAUCACCCAUGUCUUGGAUAGGCCAAAUUCACAGGAUAUGCAUGAGGAAAGAGUGCAGAAGGGUGAUGCAAUG”, the “apparent Kd” value runs as follows: under setting [3], 43.6 nM; under setting [4], 23.9 nM.
For “GUCGGAAACGACAAGUAGCAAUCGGAGGAUAUUCAUUAAAACAUGAGGAUCACCCAUGUAAAAUGGGAGAAGGCCGAUUGCUAC”, the “apparent Kd” value under setting [3] worked out at 13.6 nM and the “apparent Kd” value under setting [4] is 6.03 nM.
For “GUCAGCUCGUGAGGAUAUACUUCACUGCUUCGGCAGUGUAUUAAGAUCACAUGAGGAUCACCCAUGUAGAAGGCACGAGCUGAU”, the “apparent Kd” value runs as follows: under setting [1], 22.8 nM; under setting [2], 182 nM.
Take “GUAGAGUAGUGAGGAUAUACGAGAUCGAUAGAUCGGCGAUCCAUUAAUACAUGAGGAUCACCCAUGUAGAAGGCACUUCUCUAC”: the “apparent Kd” value reads like this: under setting [1], 6.31 nM; under setting [2], 76.7 nM.
As to “UUGGAGAUAGGAUAUACGAGGAGAGUUGAGGGAAGGUGAUGACAUGAGGAUCACCCAUGUAGAAGGAUCAGGAG”, the “apparent Kd” value under setting [1] stood at 144 nM and the “apparent Kd” value under setting [2] came out at 87.2 nM.
The corresponding values for “AUCGUAACAGGAGGAUAUUACACUCGGUUGGUCCGCUGCGGGUUGAAACAUGAGGAUCACCCAUGUAAGAAGGCCUGUGUGACU” are 317 nM and 103 nM.
In the same order, the values of “CGGCUCGGAGAGGAUAUGCAGGCCAACGGCACUGCAGAAGGUUCAACAUGAGGAUCACCCAUGUGAUUUCAACU” are 23.6 nM and 33.5 nM.
In the same order, the values of “AGUCGGGAAUACUCGAAUGGUUAGCAGGAUAUCGACAUGAGGAUCACCCAUGUUGGGUUGAAUGUCGAGAAGGGCUCGGAAUGA” are 198 nM and 193 nM.
In the case of “AAAAUAAAAAGGCAGGAUAUCCAAAAUAAAACAUGAGGAUCACCCAUGUAAAUAAAAAUAAAGUGGGAGAAGGGUUAAAAAUAAAA”, the “apparent Kd” value reads like this: under setting [3], 58.3 nM; under setting [4], 45.3 nM.
For the sequence “UAUGACAUGAGGAUCACCCAUGUCAGCGAGAAAUGAGAGUCACAGGAUAUGUUUUCGGCCGGCAGACAGAAGGGUGACCCUGAG”, the “apparent Kd” value was determined as 10.9 nM under setting [3] and 7.02 nM under setting [4].
“GUCGUGUGAGGAUAUGAUUUUUCGGCGGGCUUGCGUCUGCUUCAGAAGGCACAUGAGGAUCACCCAUGUUUGUC”: the “apparent Kd” value runs as follows: under setting [1], 12 nM; under setting [2], 29.5 nM.
As to “GCCAUCGCAUGAGGAUAUGCUCCGGUUUCCGGAGCAGAAGGCAUGUCAUAAGACAUGAGGAUCACCCAUGUAGUUAAGAUGGCA”, the “apparent Kd” value runs as follows: under setting [3], 715 nM; under setting [4], 33.6 nM.
In the same order, the values of “ACAUGAGGAUCACCCAUGUAGAAUGAAGAAGGUAGAUAAUUGUGUUUCACCCAUGUACAUAAAUCUAAGGAUAUUCUAAUAAUU” are 12.3 nM and 7.35 nM.
The corresponding values for “GUUGCUUUCCGAGGAUAUUCAGGGCGUGGAUAUACAUGAGGAUCACCCAUGUGGCGGAAGCCUAGGGAGAAGGCGGGCUGCUUC” are 41.1 nM and 20.5 nM.
Turning to “GGAUAGGACAGAGGAUAUACGUGCUAGAGAUACUAGCAAAAGUUCCUCACAUGAGGAUCACCCAUGUAGAAGGCUGUCCUAUCG”, the “apparent Kd” value is 65.5 nM under setting [1] and 214 nM under setting [2].
The corresponding values for “GUGUACAGAGGAUAUACACGAGUAGUUACGAAAGUAACUAUACAUGAGGAUCACCCAUGUAGAAGGCUGUACAC” are 19.1 nM and 30.5 nM.
For the sequence “AGUGUCAUCGAGAAGGCCUCAACAUGAGGAUCACCCAUGUUGUAAAAUGGGAGGAUAUCGAUGAUACAGCUACGUUUCGUAGCA”, the “apparent Kd” value under setting [3] was 11.3 nM and the “apparent Kd” value under setting [4] is 4.88 nM.
For “GCGUUGAACGAGAAGGCCAAUACAUGAGGAUCACCCAUGUUAAGUUGUUUUGGAGGAUAUCGAACGCAUUCAAUAUUGCAACGC”, the “apparent Kd” value under setting [1] stood at 6.65 nM and the “apparent Kd” value under setting [2] worked out at 5.84 nM.
